The results in this text go back to article PMC7693064 (American Journal of Hematology, 2020).

The test system of one data set is classical pathway. Description: CH50 assay, hemolytic activity of the classical pathway, PHAROAH. The following applies: six subjects, first year of treatment, with eculizumab. The data set is classed as in vivo, human. In outline: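 Results were reported in complement activity enzyme units or U/mL, as the laboratory changed units during the study. Each value was judged against the reference range in use at that time point. Individual subject data were plotted over time.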

The test system of data set [1] is subjects with PNH. Description: Hemolytic markers. Type of data set: in vivo, human.
The next data set addresses C3 (Homo sapiens, UniProt P01024). As to the kind of experiment: Serum C3 levels, PHAROAH. The data set is classed as in vivo. In outline: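 Values were judged against the reference range in use at each time point. For one subject, pegcetacoplan dosing was suspended between days 29 and 56 and resumed at 180 mg/d on day 57. Individual data were plotted over time.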
Data set [2] in a line: Pegcetacoplan serum concentrations. The data set is classed as in vivo, human. The following applies: single-dose phase, SC 25 or 50 mg (cohorts 1 and 2).
Data set [3] concerns subjects with PNH. As to the kind of experiment: Packed RBC transfusions, PHAROAH. The data set is classed as in vivo, human. In outline: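 Packed RBC transfusions given to each cohort 4 subject were recorded throughout the study. […] Pegcetacoplan was given at 270 mg/d SC, and dosing could be increased with Sponsor approval.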
Another data set deals with alternative pathway. Description: AH50 assay, hemolytic activity of the alternative pathway, PHAROAH. Type of data set: in vivo, human.
Another data set concerns PNH RBCs. The data set is classed as in vivo, human. Summed up: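 Whole-blood flow cytometry. RBCs were gated with FITC anti-human glycophorin A, and CD59 was detected with PE anti-CD59 to classify type II (partial) and type III (complete) deficient cells. C3 deposition was detected with biotinylated anti-human C3d plus streptavidin-APC. Matched mouse IgG isotype controls were included.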

The mark [4] stands for this setting: subject 12, day 421, after initial attempt to discontinue eculizumab with no increase in pegcetacoplan dosing.

Sequence of C3 (P01024 23-1663): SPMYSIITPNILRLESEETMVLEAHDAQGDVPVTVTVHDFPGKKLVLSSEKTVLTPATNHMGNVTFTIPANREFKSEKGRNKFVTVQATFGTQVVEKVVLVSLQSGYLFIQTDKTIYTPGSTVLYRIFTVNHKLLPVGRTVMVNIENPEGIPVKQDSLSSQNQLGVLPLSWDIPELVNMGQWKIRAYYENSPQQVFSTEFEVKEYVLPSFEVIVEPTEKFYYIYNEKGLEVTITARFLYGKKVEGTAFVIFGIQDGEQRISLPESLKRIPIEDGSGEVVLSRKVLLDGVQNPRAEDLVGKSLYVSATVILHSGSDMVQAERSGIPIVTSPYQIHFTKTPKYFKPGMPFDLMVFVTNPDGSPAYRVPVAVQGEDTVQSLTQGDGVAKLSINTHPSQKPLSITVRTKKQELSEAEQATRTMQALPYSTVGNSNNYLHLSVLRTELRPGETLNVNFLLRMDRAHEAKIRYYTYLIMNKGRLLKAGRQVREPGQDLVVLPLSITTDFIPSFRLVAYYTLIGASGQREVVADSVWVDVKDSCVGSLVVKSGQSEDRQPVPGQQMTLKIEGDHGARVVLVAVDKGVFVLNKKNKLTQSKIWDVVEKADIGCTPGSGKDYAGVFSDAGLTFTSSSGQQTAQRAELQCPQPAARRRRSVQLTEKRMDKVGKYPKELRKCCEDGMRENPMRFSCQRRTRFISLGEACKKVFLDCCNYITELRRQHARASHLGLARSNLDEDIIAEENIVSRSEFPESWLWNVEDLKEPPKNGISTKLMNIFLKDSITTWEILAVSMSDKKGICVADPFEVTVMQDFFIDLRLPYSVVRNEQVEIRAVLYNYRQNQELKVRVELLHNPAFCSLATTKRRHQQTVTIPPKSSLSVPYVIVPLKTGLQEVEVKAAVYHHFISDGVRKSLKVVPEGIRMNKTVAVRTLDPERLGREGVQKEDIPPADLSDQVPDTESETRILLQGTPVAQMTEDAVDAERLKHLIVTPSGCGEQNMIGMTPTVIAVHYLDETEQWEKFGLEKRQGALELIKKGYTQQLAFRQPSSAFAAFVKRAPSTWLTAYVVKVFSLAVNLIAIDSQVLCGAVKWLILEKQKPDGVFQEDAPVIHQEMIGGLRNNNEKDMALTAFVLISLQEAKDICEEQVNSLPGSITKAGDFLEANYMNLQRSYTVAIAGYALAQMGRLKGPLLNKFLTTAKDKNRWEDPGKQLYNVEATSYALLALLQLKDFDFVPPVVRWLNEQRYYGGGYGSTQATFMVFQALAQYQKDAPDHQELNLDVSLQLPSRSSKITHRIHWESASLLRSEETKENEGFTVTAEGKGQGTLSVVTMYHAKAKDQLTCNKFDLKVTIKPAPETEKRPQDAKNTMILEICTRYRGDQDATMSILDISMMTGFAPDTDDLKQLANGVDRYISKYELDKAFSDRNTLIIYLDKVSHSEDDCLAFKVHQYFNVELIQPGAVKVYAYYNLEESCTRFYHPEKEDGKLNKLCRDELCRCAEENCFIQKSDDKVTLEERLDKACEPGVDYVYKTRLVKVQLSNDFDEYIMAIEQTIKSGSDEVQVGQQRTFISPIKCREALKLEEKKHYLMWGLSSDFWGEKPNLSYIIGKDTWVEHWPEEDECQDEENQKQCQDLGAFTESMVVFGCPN

As to pegcetacoplan, in the data set with classical pathway, the “Effect on CH50” value is reported as “No significant effect”. For the same substance, in the data set on subjects with PNH [1] (after 2 years of treatment, four remaining subjects), the “Subjects with hemoglobin levels within reference range 11.1-15.9 g/dL” value is reported as “three of the four”. Also, in the data set on subjects with PNH [1] (cohort 4), the “Reticulocyte count, change during the study” value is “reductions were observed in all subjects” and the “Total bilirubin levels, change during the study” value is “Decreases in total bilirubin levels were observed in all subjects”. The Hemoglobin levels result in the data set on subjects with PNH [1] (cohort 4, all six subjects) is recorded as “increased in all subjects by day 29”. In the data set on subjects with PNH [1] (cohort 4, with some fluctuations), the “LDH levels during treatment” value is given as “remained stable”. Further, in the data set on subjects with PNH [1] (setting [4]), the LDH level is given as 1571 U/L and the Total bilirubin level was 2.3 mg/dL. Moreover, the “Serum C3 levels, change” value at C3 (all subjects in cohort 4) is “increase”. Also, the “Serum C3 level” value on C3 (subject 11, day 29) was 415 mg/dL. In addition, the “Serum C3 level” value at C3 (subject 11, day 57, after suspension of pegcetacoplan dosing) stood at 107 mg/dL. For the same substance, the “Time of peak serum concentration” value in data set [2] was “a week after dosing”. Besides, the Transfusion avoidance entry in the data set on subjects with PNH [3] (four subjects who completed the study) is “achieved in all four subjects”. The “Packed RBC transfusions received during the study” value in the data set on subjects with PNH [3] (subject 9, seven given before steady state or after pegcetacoplan was suspended) is reported as “nine”. Besides, the AH50 levels entry in the data set with alternative pathway (after eculizumab discontinuation) was “increased following eculizumab discontinuation”. Besides, the “Subjects with AH50 levels within the 77-159 U/mL reference range” value in the data set with alternative pathway (last evaluation time point, four subjects who completed the study) is given as “two of the four”. In the data set on PNH RBCs (all subjects in cohort 4), the “Deposition of C3 fragments on the surface of type II and III RBCs” value is “decrease”. The “Type II and III cells as a proportion of the clonal distribution of total RBCs” value in the data set on PNH RBCs (five subjects, by day 85) is above 90%.
